Results from ChEMBL document CHEMBL1126123, “Reversible inhibitors of the gastric (H+/K+)-ATPase. 3. 3-substituted-4-(phenylamino)quinolines” (J Med Chem, 1992).

Assays:
[1] = target: Potassium-transporting ATPase (Rattus norvegicus) (UniProt P09626+P18598); test: Inhibition of pentagastrin stimulated gastric acid secretion in anesthetized rat at 10 umol/kg upon intravenous administration; type: functional, organism-based; details: Stomach
[2] = target: T1, Potassium-transporting ATPase (Sus scrofa, UniProt P19156); test: […] inhibit the activity of K+ stimulated gastric ATPase; type: tissue-based, Stomach
Summary of the method: (§1)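 Initial screen of K+-stimulated ATPase activity in a lyophilized gastric vesicle preparation at pH 7, in vitro.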

[3] = target: T2, Potassium-transporting ATPase subunit beta (Rattus norvegicus) (UniProt P18598); test: Inhibition of pentagastrin stimulated gastric acid secretion in anesthetized rat upon intravenous administration; type: functional, organism-based; details: Stomach
T2 sequence (whole entry): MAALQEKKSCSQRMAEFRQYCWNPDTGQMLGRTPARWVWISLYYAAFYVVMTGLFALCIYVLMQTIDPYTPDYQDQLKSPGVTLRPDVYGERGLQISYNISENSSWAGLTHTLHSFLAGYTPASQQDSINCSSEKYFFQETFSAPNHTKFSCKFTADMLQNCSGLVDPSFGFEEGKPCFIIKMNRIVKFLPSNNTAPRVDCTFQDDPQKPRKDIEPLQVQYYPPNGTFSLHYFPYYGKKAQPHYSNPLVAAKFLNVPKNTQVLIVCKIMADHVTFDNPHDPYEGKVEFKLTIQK
Summary of the method: (§2)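 Anesthetized rat with lumen-perfused stomach; acid secretion induced by pentagastrin; compound given intravenously.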

Canis familiaris [4] = test: Inhibition of histamine stimulated gastric acid secretion was tested in heidenhain pouch dog at 4 uM/kg upon oral administration; type: functional, Canis lupus familiaris, Stomach
[5] = target: T1, Potassium-transporting ATPase; test: (§3) […] inhibit the activity of gastric H+/K+ ATPase; type: tissue-based, Stomach; summary of the method: as §1
Rattus norvegicus [6] = test: inhibition pentagastrin stimulated gastric acid secretion in anesthetized rat when compound (10 umol/kg) administered intravenously; type: functional, Stomach
[7] = target: T3, Potassium-transporting ATPase (Sus scrofa) (UniProt P18434+P19156); test: […] inhibit the activity of K+ stimulated gastric ATPase at 100 uM; type: tissue-based; details: Stomach
Canis familiaris [8] = test: Inhibition of histamine stimulated gastric acid secretion was tested in heidenhain pouch dog at 1 umol/kg upon intravenous administration; type: functional; details: Canis lupus familiaris, Stomach
[9] = target: T3, Potassium-transporting ATPase (Sus scrofa); test: as §3; type: tissue-based; details: Stomach; summary of the method: as §1
Canis familiaris [10] = test: Inhibition of histamine stimulated gastric acid secretion was tested in heidenhain pouch dog upon oral administration; type: functional; details: Canis lupus familiaris, Stomach
Canis familiaris [11] = test: Inhibition of histamine stimulated gastric acid secretion was tested in heidenhain pouch dog upon intravenous administration; type: functional; details: Canis lupus familiaris, Stomach
Rattus norvegicus [12] = test: Compound was evaluated for inhibition pentagastrin stimulated gastric acid secretion in anesthetized rat when administered intravenously.; type: functional; details: Stomach, iv; summary of the method: as §2

T1 sequence (P18434 whole entry): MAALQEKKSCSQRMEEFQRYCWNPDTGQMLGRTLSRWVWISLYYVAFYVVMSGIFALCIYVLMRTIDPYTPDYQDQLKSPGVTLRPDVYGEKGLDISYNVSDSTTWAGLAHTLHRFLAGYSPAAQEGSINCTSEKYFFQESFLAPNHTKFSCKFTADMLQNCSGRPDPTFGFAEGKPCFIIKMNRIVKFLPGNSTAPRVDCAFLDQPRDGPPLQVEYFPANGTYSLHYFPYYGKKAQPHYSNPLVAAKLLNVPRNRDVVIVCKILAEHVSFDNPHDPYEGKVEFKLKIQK
T1 sequence (P19156 whole entry): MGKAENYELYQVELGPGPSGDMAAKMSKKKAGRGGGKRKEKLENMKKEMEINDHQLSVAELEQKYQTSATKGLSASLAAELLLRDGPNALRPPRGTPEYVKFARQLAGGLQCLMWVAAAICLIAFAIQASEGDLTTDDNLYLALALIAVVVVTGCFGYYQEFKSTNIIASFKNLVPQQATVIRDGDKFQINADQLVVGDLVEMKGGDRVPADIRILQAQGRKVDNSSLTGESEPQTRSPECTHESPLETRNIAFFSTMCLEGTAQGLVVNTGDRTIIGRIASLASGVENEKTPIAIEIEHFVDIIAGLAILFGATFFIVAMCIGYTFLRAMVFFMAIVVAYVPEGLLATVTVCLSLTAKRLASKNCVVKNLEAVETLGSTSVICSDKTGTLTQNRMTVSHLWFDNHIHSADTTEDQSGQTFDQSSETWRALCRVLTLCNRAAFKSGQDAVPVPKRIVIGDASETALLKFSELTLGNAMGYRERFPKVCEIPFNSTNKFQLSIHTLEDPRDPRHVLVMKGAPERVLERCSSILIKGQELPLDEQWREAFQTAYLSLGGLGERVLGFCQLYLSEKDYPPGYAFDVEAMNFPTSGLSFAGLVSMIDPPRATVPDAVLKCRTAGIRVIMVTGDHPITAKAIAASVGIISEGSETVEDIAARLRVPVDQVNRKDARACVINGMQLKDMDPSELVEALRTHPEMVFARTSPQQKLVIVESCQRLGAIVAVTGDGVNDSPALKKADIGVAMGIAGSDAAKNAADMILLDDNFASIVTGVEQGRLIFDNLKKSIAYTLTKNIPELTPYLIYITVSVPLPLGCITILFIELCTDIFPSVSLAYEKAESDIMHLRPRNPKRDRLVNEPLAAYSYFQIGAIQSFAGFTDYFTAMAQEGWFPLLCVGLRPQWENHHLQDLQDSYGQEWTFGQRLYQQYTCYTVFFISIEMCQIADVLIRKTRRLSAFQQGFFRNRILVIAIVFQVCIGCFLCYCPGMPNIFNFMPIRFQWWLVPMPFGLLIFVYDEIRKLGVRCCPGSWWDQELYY

Row | SMILES | inhibition [1] | IC50 [2] | other results
1 | Cc1ccccc1Nc1c(Br)cnc2ccccc12 | 31% | 14.1 µM | –
2 | Cc1ccccc1Nc1c(N)cnc2ccccc12 | 27% | 30.6 µM | –
3 | CCNC(=O)c1cnc2c(OC)cccc2c1Nc1ccccc1C | 58% | 2.94 µM | –
4 | COc1cccc2c(Nc3ccccc3C)c(C(=O)OCCN(C)C)cnc12 | 19% | 44 µM | –
5 | CCOC(=O)c1cnc2ccccc2c1Nc1ccccc1C | 49% | 0.6 µM | –
6 | COCC(=O)c1cnc2c(OC)cccc2c1Nc1ccccc1C | – | 12.1 µM | ED50 [3]: 12.2 µmol/kg
7 | CCCC(=O)c1cnc2c(OC)cccc2c1Nc1ccccc1 | 34% | 4 µM | –
8 | COc1cccc2c(Nc3ccccc3C)c(C(=O)C(C)(C)C)cnc12 | 63% | 2.6 µM | Inhibition (Canis familiaris [4]): 11.3%
9 | COc1cccc2c(Nc3ccccc3C)c(C)cnc12 | 12.5% | 6.1 µM | –
10 | CCCc1cnc2c(OC)cccc2c1Nc1ccccc1C | 34% | 8.63 µM | –
11 | CCCSc1cnc2ccccc2c1Nc1ccccc1C | 11% | 5.14 µM | –
12 | CO/N=C(\C)c1cnc2c(OC)cccc2c1Nc1ccccc1C | – | 20.5 µM | –
13 | COc1cccc2c(Nc3ccccc3C)c(C(=O)C3CCC3)cnc12 | 47% | 1.2 µM | –
14 | CNC(=O)c1cnc2c(OC)cccc2c1Nc1ccccc1C | – | – | IC50 [5]: 6.73 µM; Inhibition (Rattus norvegicus [6]): 28%
15 | CCOC(=O)c1cnc2c(OC)cccc2c1Oc1ccccc1C | – | – | inhibition [7]: 13%
16 | COc1cccc2c(Nc3ccccc3C)c(C(=O)c3ccccc3)cnc12 | – | 16.1 µM | –
17 | CCCC(=O)c1cnc2ccccc2c1Nc1ccccc1C | – | 0.97 µM | ED50 [3]: 5.45 µmol/kg; inhibition in vivo at 1 µmol/kg (Canis familiaris [8]): 45.4%
18 | COc1cccc2c(Nc3ccccc3C)c(C(=O)O)cnc12 | – | – | inhibition [9]: 30%
19 | CCCC(=O)c1cnc2c(OC)cccc2c1Nc1ccccc1C | – | 1.05 µM | ED50 [3]: 2.62 µmol/kg; ED50 (Canis familiaris [10]): 1.6 µmol/kg; ED50 (Canis familiaris [11]): 0.26 µmol/kg
20 | COc1cccc2c(Nc3ccccc3C)c(C(=O)NCc3ccccc3)cnc12 | 13% | 49 µM | –
21 | CCOC(=O)c1cnc2c(OC)cccc2c1Nc1ccccc1C.Cl | – | – | Inhibition (Canis familiaris [4]): 11.1%; ED50 (Rattus norvegicus [12]): 8.23 µmol/kg; ED50 (Canis familiaris [11]): 0.49 µmol/kg
22 | COc1cccc2c(Nc3ccccc3C)c(C(=O)C3CCCC3)cnc12 | 56% | 1.7 µM | Inhibition (Canis familiaris [4]): 55.7%

Row | SMILES | inhibition [1] | IC50 [2] | other results
23 | COc1cccc2c(Nc3ccccc3C)c(C(N)=O)cnc12 | – | – | IC50 [5]: 15.3 µM
24 | CCC(=O)c1cnc2c(OC)cccc2c1Nc1ccccc1C | – | 0.4 µM | ED50 [3]: 1.39 µmol/kg; Inhibition (Canis familiaris [4]): 92.3%; inhibition in vivo at 1 µmol/kg (Canis familiaris [8]): 80.9%
25 | COc1cccc2c(Nc3ccccc3C)c(C(=O)N3CCCC3)cnc12 | 15% | – | inhibition [7]: 20%
26 | CCC(CC)C(=O)c1cnc2c(OC)cccc2c1Nc1ccccc1C | 55% | 1.8 µM | –
27 | CN/C(=N\CCSCc1nc[nH]c1C)NC#N [CIMETIDINE] | – | – | ED50 (Canis familiaris [10]): 8.5 µmol/kg; ED50 (Canis familiaris [11]): 1.7 µmol/kg
28 | CCCC(O)c1cnc2c(OC)cccc2c1Nc1ccccc1C (stereo not given) | – | 55 µM | –
29 | CCOC(=O)c1cnc2c(OC)cccc2c1Nc1ccccc1.Cl | – | – | IC50 [5]: 3.54 µM; Inhibition (Rattus norvegicus [6]): 38%
30 | COc1cccc2c(Nc3ccccc3C)ccnc12 | – | 0.1 µM | ED50 [3]: 12.7 µmol/kg
31 | C=CCNC(=O)c1cnc2c(OC)cccc2c1Nc1ccccc1C | 38% | 3.45 µM | –
32 | Cc1ccccc1Nc1c([N+](=O)[O-])cnc2ccccc12 | 30% | – | –
33 | COc1cccc2c(Nc3ccccc3C)c(C(C)=O)cnc12 | – | 4.8 µM | ED50 [3]: 13.2 µmol/kg; inhibition in vivo at 1 µmol/kg (Canis familiaris [8]): 11%
34 | COc1cccc2c(Nc3ccccc3C)c(C(=O)C3CCCCC3)cnc12 | 42% | 3.8 µM | –
35 | CCCNC(=O)c1cnc2c(OC)cccc2c1Nc1ccccc1C | 40% | 22 µM | –
36 | COc1cccc2c(Nc3ccccc3C)c(C(C)O)cnc12 (stereo not given) | – | 24 µM | –
37 | CCCCNC(=O)c1cnc2c(OC)cccc2c1Nc1ccccc1C | 30% | 65 µM | –
38 | Cc1ccccc1Nc1ccnc2ccccc12 | 16% | 1.43 µM | –
39 | CCC[S+]([O-])c1cnc2ccccc2c1Nc1ccccc1C (stereo not given) | 21% | – | inhibition [7]: 19%
40 | COc1cccc2c(Nc3ccccc3C)c(C(=O)NC(C)(C)CO)cnc12 | 13% | – | inhibition [7]: 26%
41 | COc1cccc2c(Nc3ccccc3C)c(CO)cnc12 | – | – | IC50 [5]: 11.6 µM; Inhibition (Rattus norvegicus [6]): 5%
42 | CCOC(=O)c1cnc2c(OC)cccc2c1N(C)c1ccccc1 | – | 89 µM | –
43 | CCCCCC(=O)c1cnc2c(OC)cccc2c1Nc1ccccc1C | – | 2.77 µM | ED50 [3]: 10.7 µmol/kg
44 | COc1cccc2c(Nc3ccccc3C)c(C(=O)C(C)C)cnc12 | – | 1.09 µM | ED50 [3]: 1.92 µmol/kg; Inhibition (Canis familiaris [4]): 44.6%; inhibition in vivo at 1 µmol/kg (Canis familiaris [8]): 75%
